Each structure is given as a SMILES string. pEC50: −log10 of the molar value. Active and inactive are the calls of the source. The calls are words filed in the database; no cut-off is given here.

For data set [1], the system named is Jurkat. The experiment in a line: Inhibition of TNF-alpha-induced necroptosis in FADD-deficient human Jurkat T cells. The data set is classed as functional, cell-based. The essentials:
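FADD-deficient variant of human Jurkat T cells given 10 ng/mL human TNF-α alongside increasing test compound concentrations for 24 h. Viability read by ATP-based assay; EC50 from the concentration series.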

The subject of data set [2] is Jurkat. The experiment in a line: Inhibition of necroptosis in TNF-alpha-induced human Jurkat T cells assessed as cell viability at 30 uM after 24 hrs. In kind it is functional, cell-based. The essentials: (§1)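 FADD-deficient Jurkat, L929 and mouse adult lung fibroblast cells exposed 24 hr to 10 ng/mL human TNF-α and/or 100 µM zVAD.fmk, with compound at 30 µM. ATP-based viability, normalized to compound-treated cells without necroptotic stimulus (100%); N = 2, standard deviation.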

For data set [3], the system named is L929. The experiment in a line: Inhibition of necroptosis in zVAD-induced mouse L929 cells assessed as cell viability at 30 uM after 24 hrs. In kind it is functional, cell-based. In a few lines: as §1
Data set [4] deals with L929. The experiment in a line: Inhibition of necroptosis in TNF-alpha-induced mouse L929 cells assessed as cell viability at 30 uM after 24 hrs. In kind it is functional, cell-based. In a few lines: as §1
The species named for a further data set is Mus musculus. The experiment in a line: Inhibition of necroptosis in zVAD-induced mouse fibroblast assessed as cell viability at 30 uM after 24 hrs. In kind it is functional. In a few lines:
as §1

Data set [5] can be described thus: Metabolic stability assessed as half life in mouse liver microsomes. The data set is classed as ADME, Microsome. In a few lines: (§2)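 Pooled mouse liver microsomes (0.5 mg/mL protein) with 3 µM final compound and 1 mM NADPH, sampled at 0, 5, 15, 30, 60 min; no-NADPH incubation as negative control. Methanol quench, LC/MS (N=3) against internal standard; ln peak-area ratio vs time slope gives k, t1/2 = 0.693/k, CLint = V(0.693)/t1/2.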
(In general: Liver microsomes are vesicles of endoplasmic reticulum, rich in cytochrome P450 enzymes.)

The nature of data set [6]: Intrinsic clearance in mouse liver microsome. The data set is classed as ADME. To be noted: liver microsomes. The essentials: as §2

For `CC(C)n1c(C#N)ccc1C(=O)NCc1c(F)cccc1Cl`, the negative logarithm of the EC50 (pEC50) (in general, the EC50 on a negative log10 scale, so that one unit is a factor of ten) in the data set with Jurkat [1] was 5.85. The same measure, in the same setting: the same measure for `Cn1c(C#N)ccc1C(=O)NCc1c(F)cccc1Cl`: 6.47. On the same count and under the same terms, the same measure for `CC(C)n1cccc1C(=O)NCc1c(F)cccc1Cl`: 6.36. Take `CC(C)n1cccc1C(=O)N[C@H](C)c1c(F)cccc1Cl`: the pEC50 with Jurkat [1] was less than 4.70. The same measure, in the same setting: the same measure for `CCn1c(C#N)ccc1C(=O)NCc1c(F)cccc1Cl`: 5.72. For the compound `CN1C(=O)C(Cc2c[nH]c3ccccc23)NC1=S` (racemic) [NECROSTATIN], the negative-log EC50 (pEC50) in the data set on Jurkat [1] is 7.30. Moreover, the result in the data set with Jurkat [2], in the data set with L929 [3], with L929 [4] and in the data set listed under Mus musculus was Active.

In the case of `CC(C)n1cccc1C(=O)N[C@@H](C)c1c(F)cccc1Cl`, the pEC50 in the data set on Jurkat [1] is 6.28.

On to `C[C@H](NC(=O)c1snnc1C1CC1)c1c(F)cccc1Cl`, for which the half-life (usually how long it takes for the measured level to halve) in data set [5] was 0.542 h. For the same compound, in data set [6], the microsomal CLint (commonly the rate of metabolic loss divided by the concentration) came to 42.6 µL/min/mg. Moreover, the result in the data set with Jurkat [2], in the data set on L929 [3], in the data set on L929 [4] and in the data set listed under Mus musculus was Active.

In the data set with Jurkat [1], `CCCCC(NC(=O)c1cccn1C(C)C)c1c(F)cccc1Cl` (racemic) had a negative-log EC50 (pEC50) of less than 4.70.

As for `O=C(NCc1c(F)cccc1Cl)c1ccc[nH]1`, in the data set on Jurkat [1], the pEC50 is less than 4.70. Same read-out and setting: the same measure for `O=C(NCc1c(F)cccc1Cl)c1cccn1Cc1ccccc1`: less than 4.70.

In turn, `Cn1c(C#N)ccc1S(=O)(=O)NCc1c(F)cccc1Cl` showed a pEC50 in the data set on Jurkat [1] of less than 4.70. Same read-out and setting: the same measure for `Cn1cccc1C(=O)NCc1c(F)cccc1Cl`: 6.05; for `CN(Cc1c(F)cccc1Cl)C(=O)c1cccn1C`: less than 4.70; for `CCn1c(Br)ccc1C(=O)NCc1c(F)cccc1Cl`: 5.62. The same measure, in the same setting: the same measure for `CC(C)n1cc(C#N)cc1C(=O)NCc1c(F)cccc1Cl`: less than 4.70; for `Cn1cc(C#N)cc1C(=O)NCc1c(F)cccc1Cl`: less than 4.70; for `Cc1ccn(C(C)C)c1C(=O)NCc1c(F)cccc1Cl`: 5.11. The same measure, in the same setting: the same measure for `CC(c1ccccc1)n1cccc1C(=O)NCc1c(F)cccc1Cl` (centres undefined): less than 4.70; for `Cc1ccn(C)c1C(=O)NCc1c(F)cccc1Cl`: less than 4.70. In the case of `Cc1ccccc1C(=O)NCc1c(F)cccc1Cl`, the half-life in data set [5] stood at 3.23 h. For the same compound, in data set [6], the microsomal CLint is 7.13 µL/min/mg. `Cn1c(Cl)ccc1C(=O)NCc1c(F)cccc1Cl`: in the data set with Jurkat [1], the negative logarithm of the EC50 (pEC50) was 6.13. On the same count and under the same terms, the same measure for `Cc1cc[nH]c1C(=O)NCc1c(F)cccc1Cl`: 5.31; for `CC(NC(=O)c1cccn1C(C)C)c1c(F)cccc1Cl` (racemic): 5.68.

These data come from ChEMBL document CHEMBL1143090, “Structure-activity relationship and liver microsome stability studies of pyrrole necroptosis inhibitors” (Bioorg Med Chem Lett, 2008).
